Experimental data: ChEMBL document CHEMBL5356992, “New nitazoxanide derivatives: design, synthesis, biological evaluation, and molecular docking studies as antibacterial and antimycobacterial agents” (RSC Med Chem, 2023)
≈ marks a conversion by molar mass, not a printed value.

Tests used:
Escherichia coli [1] = experiment: Antibacterial activity against Escherichia coli ATCC 8739 by broth microdilution method; format: functional
Summary of the method: (§1)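 CLSI broth microdilution on wild-type strains. E. coli ATCC 8739, P. aeruginosa ATCC 27853 and K. pneumoniae ATCC 10031 served as Gram-negatives. S. aureus ATCC 6538 and E. faecalis ATCC 19433 served as Gram-positives. H. pylori ATCC 700392 was tested as the […]. Ciprofloxacin was the reference drug. MIC is given in μM as the mean of three experiments.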

Pseudomonas aeruginosa [2] = experiment: Antibacterial activity against Pseudomonas aeruginosa ATCC 27853 by broth microdilution method; format: functional; summary of the method: as §1
Helicobacter pylori = experiment: Antibacterial activity against Helicobacter pylori ATCC 700392 by broth microdilution method; format: functional; summary of the method: as §1
[3] = tested on: Mycobacterium tuberculosis; experiment: Antimycobacterial activity against Mycobacterium tuberculosis H37Rv incubated for 7 days by alamar blue assay; format: functional; conditions: 168 h, time 7 day
Summary of the method: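 Two-fold serial dilutions in 7H9-S, with growth and sterile controls, incubated at 37 °C for 7 days. Alamar Blue then added and incubated overnight. MIC is the lowest concentration preventing the blue-to-pink change. Means of three experiments.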

Staphylococcus aureus [4] = experiment: Antibacterial activity against Staphylococcus aureus ATCC 6538 by broth microdilution method; format: functional; summary of the method: as §1
Klebsiella pneumoniae [5] = experiment: Antibacterial activity against Klebsiella pneumoniae ATCC 10031 by broth microdilution method; format: functional; summary of the method: as §1
Pseudomonas aeruginosa [6] = experiment: Potency index, ratio of nitazoxanide MIC to test compound MIC for antibacterial activity against Pseudomonas aeruginosa ATCC 27853; format: functional
Staphylococcus aureus [7] = experiment: Potency index, ratio of nitazoxanide MIC to test compound MIC for antibacterial activity against Staphylococcus aureus ATCC 6538; format: functional
Enterococcus faecalis [8] = experiment: Antibacterial activity against Enterococcus faecalis ATCC 19433 by broth microdilution method; format: functional; summary of the method: as §1
Klebsiella pneumoniae [9] = experiment: Potency index, ratio of nitazoxanide MIC to test compound MIC for antibacterial activity against Klebsiella pneumoniae ATCC 10031; format: functional
RAW264.7 = experiment: Cytotoxicity against mouse RAW264.7 cells at 25 ug/ml incubated for 48 hrs by MTT assay; format: toxicity, cell-based; conditions: raw264.7, 48 h, at 25 µg/mL
Summary of the method: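 RAW 264.7 mouse macrophages were grown in RPMI with 10% FBS plus penicillin/streptomycin to 80–90% confluency. About 5000 cells/well were seeded on poly-L-lysine-coated plates and held 24 h at 37 °C, 5% CO2. Compound was added at 25 μg mL−1 for 48 h at 37 °C. MTT (0.5 mg mL−1) was added for 3 h, and formazan was read at 595 and 625 nm. Result is % inhibition.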

[10] = Selectivity index, ratio of cytotoxicity against mouse RAW264.7 cells to MIC for Mycobacterium tuberculosis H37Rv; format: toxicity, cell-based; conditions: read-out: Selectivity Index
Summary of the method: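 SI is cytotoxicity divided by the MABA MIC (μg mL⁻¹) against H37Rv. For cytotoxicity, RAW 264.7 cells were grown in RPMI with 10% FBS and penicillin/streptomycin. About 5000 cells per well were seeded on poly-L-lysine plates and held 24 h at 37 °C, 5% CO2. Compounds were added at 25 μg mL⁻¹ for 48 h, then MTT (0.5 mg mL⁻¹) for 3 h. Formazan was read at 595/625 nm and reported as % inhibition.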

Enterococcus faecalis [11] = experiment: Potency index, ratio of nitazoxanide MIC to test compound MIC for antibacterial activity against Enterococcus faecalis ATCC 19433; format: functional
Escherichia coli [12] = experiment: Potency index, ratio of nitazoxanide MIC to test compound MIC for antibacterial activity against Escherichia coli ATCC 8739; format: functional

Structure (SMILES)	MIC (Escherichia coli [1]) [µM]	MIC (Pseudomonas aeruginosa [2]) [µM]	MIC (Helicobacter pylori) [µM]	MIC [3] [µg/mL]	MIC (Staphylococcus aureus [4]) [µM]	MIC (Klebsiella pneumoniae [5]) [µM]	Ratio (Pseudomonas aeruginosa [6])	Ratio (Staphylococcus aureus [7])	MIC (Enterococcus faecalis [8]) [µM]	Ratio (Klebsiella pneumoniae [9])	Cell growth inhibition (RAW264.7) [%]	selectivity ratio [10]	Ratio (Enterococcus faecalis [11])	Ratio (Escherichia coli [12])
O=C(Nc1ncc([N+](=O)[O-])s1)c1ccc(-n2cc(CN3CCCC3)nn2)cc1O	6.01 (≈ 2.5 µg/mL)	7.22 (≈ 3 µg/mL)	19.2 (≈ 8 µg/mL)	> 25	3.61 (≈ 1.5 µg/mL)	12 (≈ 5 µg/mL)	>50	25						
O=C(Nc1ncc([N+](=O)[O-])s1)c1ccc(-n2cc(CN3C(=O)C(=O)c4cc(Cl)ccc43)nn2)cc1O	487 (≈ 256 µg/mL)		4.75 (≈ 2.5 µg/mL)	> 25		60.9 (≈ 32 µg/mL)								
NNC(=O)c1ccncc1 [ISONIAZID]				0.05 (≈ 0.365 µM)										
O=C(Nc1ncc([N+](=O)[O-])s1)c1ccc(-n2cc(-c3ccccc3)nn2)cc1O			14.7 (≈ 6 µg/mL)	> 25	29.4 (≈ 12 µg/mL)	39.2 (≈ 16 µg/mL)			19.6 (≈ 8 µg/mL)					
CN1CCN(Cc2cn(-c3ccc(C(=O)Nc4ncc([N+](=O)[O-])s4)c(O)c3)nn2)CC1		144 (≈ 64 µg/mL)	6.74 (≈ 3 µg/mL)	> 25	4.49 (≈ 2 µg/mL)	8.99 (≈ 4 µg/mL)		25		<=20				
CO[C@H]1/C=C/O[C@@]2(C)Oc3c(C)c(O)c4c(O)c(c(/C=N/N5CCN(C)CC5)c(O)c4c3C2=O)NC(=O)/C(C)=C\C=C\[C@H](C)[C@H](O)[C@@H](C)[C@@H](O)[C@@H](C)[C@H](OC(C)=O)[C@@H]1C [RIFAMPIN]				0.1 (≈ 0.122 µM)										
O=C(Nc1ncc([N+](=O)[O-])s1)c1ccc(-n2cc(CN3CCOCC3)nn2)cc1O	1190 (≈ 512 µg/mL)	148 (≈ 64 µg/mL)	9.27 (≈ 4 µg/mL)	> 25	6.95 (≈ 3 µg/mL)	18.5 (≈ 8 µg/mL)		25						
CC(=O)Oc1ccccc1C(=O)Nc1ncc([N+](=O)[O-])s1 [NITAZOXANIDE]	104 (≈ 32 µg/mL)	417 (≈ 128 µg/mL)	13 (≈ 4 µg/mL)		104 (≈ 32 µg/mL)	182 (≈ 56 µg/mL)			156 (≈ 48 µg/mL)		20.65	4		
O=C(Nc1ncc([N+](=O)[O-])s1)c1ccc(-n2cc(CN3CCCCC3)nn2)cc1O	74.5 (≈ 32 µg/mL)		1.74 (≈ 0.747 µg/mL)	> 25	9.31 (≈ 4 µg/mL)	1190 (≈ 512 µg/mL)			27.9 (≈ 12 µg/mL)					
Cc1ccc(-c2cn(-c3ccc(C(=O)Nc4ncc([N+](=O)[O-])s4)c(O)c3)nn2)cc1	7.1 (≈ 3 µg/mL)	303 (≈ 128 µg/mL)	5.91 (≈ 2.5 µg/mL)	25 (≈ 59.2 µM)	1210 (≈ 512 µg/mL)				75.8 (≈ 32 µg/mL)		27.6	1		
O=C(Nc1ncc([N+](=O)[O-])s1)c1ccc(-n2cc(CN3C(=O)C(=O)c4cc(Br)ccc43)nn2)cc1O	21 (≈ 12 µg/mL)	5.26 (≈ 3 µg/mL)	3.5 (≈ 2 µg/mL)	> 25	0.87 (≈ 0.496 µg/mL)	4.38 (≈ 2.5 µg/mL)	>50	25	8.76 (≈ 5 µg/mL)	<=20				
O=C(Nc1ncc([N+](=O)[O-])s1)c1ccc(-n2cc(CN3C(=O)C(=O)c4ccccc43)nn2)cc1O		16.3 (≈ 8 µg/mL)	130 (≈ 64 µg/mL)	> 25	32.5 (≈ 16 µg/mL)				4.06 (≈ 2 µg/mL)				25	
COC(=O)c1cn(-c2ccc(C(=O)Nc3ncc([N+](=O)[O-])s3)c(O)c2)nn1	3.84 (≈ 1.5 µg/mL)	15.4 (≈ 6 µg/mL)	3.84 (≈ 1.5 µg/mL)	> 25	10.2 (≈ 4 µg/mL)	5.12 (≈ 2 µg/mL)				<=20				20
